# Screening results deposited in PubChem by several laboratories.
# Jurkat NFkB inh: inhibitors of the PMA/ionomycin-induced NF-kB reporter in Jurkat cells | hit rate 0.53% among 330,000 | PMA/ionomycin-induced NF-kB luciferase reporter, luminescence | AID 435003 | inhibition, % at 4 µM; in the data active = inhibition above about 50%
# CHOP inh: CHOP inhibition in unfolded protein response; CHO-K1 CHOP-promoter luciferase, tunicamycin-induced, 15-18 h; inhibition, % at 10 µM; hit rate 3.8% among 220,000; AID 2732;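 active = compounds that reduced the stress-induced luciferase reporter signal by more than about 70% of percent inhibition, limit read from the data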;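 note: 0% = tunicamycin plus vehicle and 100% = wells without tunicamycin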
# 697 NFkB inh: lowers PMA/ionomycin-induced NF-kB signal in 697 B cells | AID 435022 | inhibition, % at 4 µM | hit rate 0.33% among 330,000 | 697 B-cell NF-kB luciferase reporter, 16 h; in the data active = inhibition above about 35%
# XBP1 UPR activ: activators of adaptive arm of unfolded protein response (XBP1). CHO-XBP1 luciferase reporter, IRE1-XBP1 UPR activation, luminescence; percent of tunicamycin response, DMSO as zero. activation, % at 20 µM. hit rate 0.33% among 330,000. AID 463104;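 active = versus positive control, 20 µM dose yields 30% or more activation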;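 note: 100% = tunicamycin at 10 µg/mL and 0% = DMSO only wells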
#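 Material: CHO-XBP1 cells stably carrying IRE1-XBP1-driven luciferase reporter / Amount: 1000 cells per well / Compound: 20 µM, 1% DMSO / Times: 6 h treatment, 37 °C / Detection: luciferase luminescence / Measure: % activation of reporter signal versus tunicamycin and DMSO controls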
# CHOP UPR activ: activators of apoptotic arm of unfolded protein response (CHOP); CHO-CHOP luciferase reporter, UPR activation, luminescence; percent of tunicamycin response over DMSO baseline; activation, % at 10 µM; hit rate 0.34% among 330,000;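 active = at 10 µM dose, activation of 40% or more, normalized to positive control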;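 note: 100% = tunicamycin at 10 µg/mL and 0% = DMSO alone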
#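 Material: CHO-CHOP cells, stable luciferase reporter of PERK-eIF2a-CHOP signalling; quantity: 500 reporter cells seeded per well; buffer or medium: F12 medium containing 10% fetal bovine serum; compound: one dose, 10 µM in 0.5% DMSO; incubation: 6 h compound treatment, 37 °C; measured by: Steady-Glo luciferase luminescence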
# Jurkat NFkB conf: inhibitors of the PMA/ionomycin-induced NF-kB reporter in Jurkat cells, retest; hit rate 27% among 2,700; inhibition, % at 4 µM; AID 435020; Jurkat NF-kB luciferase, 16 h; shares compounds with Jurkat NFkB inh;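 active = inhibition reaching about 45% at 4 µM in either replicate, limit read from the data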;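 note: plate controls were PMA/ionomycin stimulated DMSO wells for no effect and unstimulated DMSO wells for full effect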
# Starred values were filed as active, the others as inactive; . = no result given. The full list was thinned out, with hits kept by preference.
SMILES,Jurkat NFkB inh,CHOP inh,697 NFkB inh,XBP1 UPR activ,CHOP UPR activ,Jurkat NFkB conf
Cc1cc(C)c2sc(NC(=O)C3=COCCO3)nc2c1,-170,.,-163,-2,2,10
O=c1[nH]c(/C=C/c2ccccc2Cl)nc2ccccc12,-63,.,-174,-7,2,.
Cc1cc(C)nc(SCC(=O)Nc2ccnc3ccccc23)n1,64*,36,23,0,3,65*
CCOC(=O)c1[nH]c(C)c(C(=O)c2cc(F)ccc2F)c1C,77*,.,14,13,3,43
COc1ccc(C(C)=O)cc1COc1cccnc1[N+](=O)[O-],55*,.,-18,4,2,1
COc1ccc(CC(=O)N/N=C/c2sccc2C)cc1,8,.,-10,-1,0,.
C=CCSc1nc(N)c(C(=O)Nc2ccccc2OC)cc1C(=O)Nc1ccccc1,3,10,15,-2,0,.
COc1cccc(N2CCN(C(=O)c3cn(Cc4ccccc4)nc3-c3cccnc3)CC2)c1,61*,.,-45,0,0,40
Cc1cc(C)cc(NC(=O)COC(=O)CCC2CCCC2)c1,-4,.,6,0,1,.
O=C(c1ccccc1)c1cc([N+](=O)[O-])ccc1N1CCOCC1,51*,16,-8,9,1,49*
CCCCN(C(=O)c1ccc(C#N)cc1)c1c(N)n(CCC)c(=O)[nH]c1=O,-21,.,-21,-2,1,.
CCOc1ccc(N2CC(C(=O)Nc3ccccc3F)CC2=O)cc1 (configuration not stated),-1,10,6,-2,3,.
Cn1ncc2c(O/N=C(\N)c3ccc(C(F)(F)F)cc3)ncnc21,78*,64,-62,4,1,0
Cc1cc(NC(=O)CSc2nnc(-c3ccccc3)c(-c3ccccc3)n2)no1,60*,15,4,2,1,13
CCCCC[C@@H](O)c1cc2ccccc2c(=O)o1,-7,.,-10,5,4,.
Cc1cc(N2CCN(Cc3cn(C)nc3-c3ccccc3F)CC2)cc(C)n1,69*,-21,-24,-3,-1,-8
COc1cc(-c2noc(C)c2-c2ccc3[nH]ccc3c2)cc(OC)c1OC,65*,.,-8,18,0,51*
Fc1cccc(F)c1CSc1nc2ccccc2[nH]1,-170,-30,-187,3,5,-136
CCOc1ccc2oc(C(=O)Nc3cc(C)ccn3)c(C)c2c1,-164,.,-184,0,2,-72
Cc1ccccc1NS(=O)(=O)c1cc2c3c(c1)CC(=O)N3CCC2,5,.,7,-4,-2,.
O=S1(=O)C=CC(Nc2cccc(Cl)c2)C1 (configuration not stated),50*,8,12,1,-1,18
O=C(Cc1c2ccccc2nc2ccccc12)c1ccccc1,-25,16,-25,-2,0,.
COc1cc(S(=O)(=O)N2CCOCC2)cc(C(=O)OCC(=O)NC2CCCCC2)c1OC,-10,.,5,2,0,.
